dFosB act = activators of delta FosB homodimer, primary screen, biochemical, fluorescence polarization, TAMRA-CDK5 oligo, single point; Protein FosB (Mus musculus), P13346; purified delta FosB; percent of positive-control signal above neutral wells; activation, % at 25 µM; actives 0.99% (n = 340,000); AID 493131, 2011;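 active means mean activation above about 17%, with every replicate also reaching it, limit read from the data, passing the limit was not always enough; inconclusive means only one of the two conditions met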
SR-BI uptake up = activators of SR-BI mediated DiI-HDL uptake, primary screen, ldlA[mSR-BI] CHO cells, DiI fluorescence | 3 h; 100 = double the neutral-control signal | activation, % at 12.5 µM | actives 0.096% (n = 320,000) | AID 504775, 2011;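 active means mean replicate activation of at least 60% and every replicate at or above 60%; inconclusive means mean or all-replicate condition met, but not both; inactive means mean below 60% and not all replicates reaching 60%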;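 further: 0% = median plate neutral-control signal and 100% = twice that signal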
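system = CHO ldlA[mSR-BI] cells, LDL receptor-null, SR-BI overexpressing | medium = Ham's F12 with 0.5% BSA, HEPES 25 mM, pH 7.4 | probe or stimulus = DiI-HDL 10 µg/mL | compound dosing = single-point compound dose | incubation = compound exposure 3 h, 37 °C | technique = DiI fluorescence, bottom read | read-out = cell-associated DiI fluorescence as measure of HDL uptake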
NSD2 inh = NSD2 histone methyltransferase inhibitors, primary screen, biochemical, AlphaScreen, single concentration, set 2. AID 743445, 2014. actives 0.54% (n = 310,000). NSD2 peptide methylation, 120 min. inhibition, % at 12.5 µM. Histone-lysine N-methyltransferase NSD2 (Homo sapiens), O96028
CDK5 inh = inhibitors of human CDK5/p35 kinase, primary screen, biochemical, single concentration. Cyclin-dependent kinase 5 (Homo sapiens) + Cyclin-dependent kinase 5 activator 1 (Homo …. Recombinant CDK5/p35, ADP-Glo luminescence, 60 min. inhibition, % at 10 µM. actives 0.01% (n = 330,000). AID 488839, 2010;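 active means highest replicate inhibition of at least 50% and at least 75% of replicates reaching 50%; inconclusive means only one of the two criteria met; inactive means both criteria failed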;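 further: plate controls were DMSO neutral control for no effect and GW8510 at 10 µM for full effect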
Target sequence (Q00535 whole entry, looked up): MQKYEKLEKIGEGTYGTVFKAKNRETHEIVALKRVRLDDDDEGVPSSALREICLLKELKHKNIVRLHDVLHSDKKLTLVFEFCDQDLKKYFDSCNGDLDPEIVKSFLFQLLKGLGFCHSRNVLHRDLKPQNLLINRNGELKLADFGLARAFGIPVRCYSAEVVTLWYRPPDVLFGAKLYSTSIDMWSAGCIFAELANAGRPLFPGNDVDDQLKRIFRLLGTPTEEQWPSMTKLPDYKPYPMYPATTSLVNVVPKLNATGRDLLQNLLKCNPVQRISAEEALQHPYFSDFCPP
Target sequence (Q15078 whole entry, looked up): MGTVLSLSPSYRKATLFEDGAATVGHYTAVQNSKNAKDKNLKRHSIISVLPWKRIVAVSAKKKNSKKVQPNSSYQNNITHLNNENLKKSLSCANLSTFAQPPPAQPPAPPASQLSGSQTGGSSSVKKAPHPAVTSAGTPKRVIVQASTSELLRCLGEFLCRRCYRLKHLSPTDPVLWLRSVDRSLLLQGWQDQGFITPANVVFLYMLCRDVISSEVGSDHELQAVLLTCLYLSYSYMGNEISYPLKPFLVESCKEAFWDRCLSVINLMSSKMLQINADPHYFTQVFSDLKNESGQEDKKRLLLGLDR
DYRK1A inh = rat Dyrk1A kinase inhibitors, primary screen, biochemical, single point, plate reader | Dual specificity tyrosine-phosphorylation-regulated kinase 1A (Rattus norvegicus), Q63470 | ADP-Glo luminescence, NFATc1 peptide | inhibition, % at 12.5 µM | actives 0.43% (n = 310,000) | AID 504441, 2011;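 further: plate controls were vehicle with enzyme for no effect and no enzyme for full effect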
SR-BI DiI inh = inhibitors of SR-BI mediated HDL lipid uptake, primary screen, ldlA[mSR-BI] cells, fluorescence, single point; AID 488896, 2010; ldlA[mSR-BI] CHO cells, DiI-HDL uptake fluorescence, 3 h; inhibition, % at 12.5 µM; actives 0.96% (n = 320,000);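 active means mean replicate inhibition of at least 70% and a set share of replicates each scoring 70 or more; inconclusive means meets just one of the two criteria; inactive means fails both criteria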;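 further: 0% = median of neutral control wells and 100% = median of positive control wells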
* = called active by the depositor; ? = inconclusive; · = no result shown. Only some compounds are listed: those with a hit (about 2.5% of all), similar ones and a draw of the others. Unless noted, no stated cut-off is given here; in the data, active means inhibition above about 50%; inactive means the rest.

SMILES	dFosB act	SR-BI uptake up	NSD2 inh	CDK5 inh	DYRK1A inh	SR-BI DiI inh
CCc1cc(C(=O)N2CCCC(C(=O)c3ccc(Oc4ccccc4)cc3)C2)n(C)n1 (centres undefined)	-10	-7	-1	0	6	7
COc1ccc(CCn2c(=O)[nH]c3cc(C(=O)N4CCN(c5ccccn5)CC4)ccc3c2=O)cc1OC	1	-81	-2	-1	-6	81*
CC(=O)Nc1cccc(/C(C)=N/NC(=S)NC(C)C)c1	4	11	0	0	·	-11
COc1cc2c(cc1O)CC[n+]1cc3c(OC)c(OC)ccc3cc1-2	14	23	·	1	7	-23
Cc1ccc(-c2nc(N)sc2-c2ccc(C)cc2)cc1	-10	-73	6	-1	·	73*
O=C(CCN1C(=O)/C(=C/c2ccc(F)cc2)SC1=S)NCCc1ccc(O)cc1	68*	7	6	0	-4	-7
COc1ccc(Cn2c(=O)[nH]c3cc(C(=O)N4CCN(c5ccccc5OC)CC4)ccc3c2=O)cc1	-4	-23	·	0	1	23
Cc1nn2c(NC(C)C)c3c(nc2c1-c1ccccc1)CCC3	2	104*	-9	-2	6	-104
[O-][n+]1onc2c1CCc1c-2nc(-c2ccccc2)n1OCc1ccccc1	-7	-80	-5	-2	3	80*
Cc1ccc(/C=C/C(=O)Nc2ccc(Oc3ccccc3)cc2)o1	-13	-24	4	0	-1	24
COc1ccc(S(=O)(=O)CCC(=O)N2CCN(c3cccc(Cl)c3)CC2)cc1	-10	16	3	0	-1	-16
CCCN1C(=O)/C(=C\C=C2/C=CN(CC)c3ccccc32)SC1=S	-7	-146	20	9	1	146*
CCCS(=O)(=O)NC(=O)C1(C)CCN(C(=O)c2c(-c3ccccc3)noc2C)C1 (centres undefined)	·	·	-6	·	·	·
COc1ccc(C(=O)NN/C(=N/S(=O)(=O)c2ccc(C)cc2)c2ccccc2)cc1	-11	-29	2	-1	3	29
Cc1cccc(/C=N/NC(=O)c2ccc3c(c2)OCCO3)c1O	-2	-111	·	0	0	111*
Nc1ccc(Nc2ccccc2)c(S(=O)(=O)O)c1	-4	·	94*	·	23	·
COc1ccc(C2c3[nH]c4ccccc4c3C[C@H]3C(=O)N(C4CCN(Cc5ccccc5)CC4)CC(=O)N23)c(OC)c1 (some centres undefined)	21*	35	-4	0	2	-35
Cc1ccc2oc(C(=O)N3CCC(O)(c4cccc(C(F)(F)F)c4)CC3)c(C)c2c1	-9	3	1	-1	-1	-3
Cc1ccc(C)c(OCC(=O)NNC(=O)c2ccc(NC(=O)C3CC3)cc2)c1	?	-74	10	0	1	74*
O=C(CSc1nnc(-c2ccccc2)n1-c1ccc(Cl)cc1)c1ccccc1Br	·	·	-1	·	·	·
COc1ccc(/C=N/Nc2ncc(-c3ccccc3)cn2)c(OC)c1	4	-23	6	-1	2	23
CC1CCCC(NC(=O)c2cccc(S(=O)(=O)NCc3ccccc3)c2)C1C (centres undefined)	-7	-10	·	1	11	10
O=C(NNC(=O)c1ccc2ccccc2c1O)c1cccs1	-8	-106	6	2	-1	106*
Cc1cc(NS(=O)(=O)c2ccc(NC(=O)CSc3nc4sc(C)c(C)c4c(=O)n3Cc3ccco3)cc2)nc(C)n1	·	·	12	·	·	·
CCn1c(CSc2n[nH]c(N)n2)nc2cc(C(=O)O)ccc21	-70	-4	4	0	-6	4
SMILES	dFosB act	SR-BI uptake up	NSD2 inh	CDK5 inh	DYRK1A inh	SR-BI DiI inh
COC(=O)c1cc(C(=O)Nc2nc3ccccc3[nH]2)cc([N+](=O)[O-])c1	6	-80	-3	0	-5	80*
Cc1ccc(C)n1/N=C1/NC(=O)CS1	-10	7	144*	-2	2	-7
Cc1cc(/C=C2/SC(=S)N(c3cccc(C(F)(F)F)c3)C2=O)c(C)n1-c1cccnc1	-10	-76	·	-1	-1	76*
CC1=C(C(=O)OCc2ccccc2)C(/C=C/c2ccccc2)NC(=S)N1 (centres undefined)	1	-74	-1	0	4	74*
Cc1cc2[nH]c(=S)[nH]c2cc1C	-5	-73	-4	3	15	73*
COc1cccc(OCCOc2ccc(/C=C3\C(=N)N4N=C(S(C)(=O)=O)SC4=NC3=O)cc2OC)c1	-29	-36	7	2	-6	36
Cc1ccccc1NC(=O)c1sc2nc3c(c(-c4ccco4)c2c1N)CCCC3	-7	-79	-1	-6	-3	79*
CCOc1ccc(C2=Nn3c(nnc3-c3ccccc3OC)SC2)cc1	-22	-21	8	1	1	21
Cc1cc(C(=O)CCC(=O)Nc2ccc(C(N)=O)cc2)c(C)s1	·	·	-9	·	·	·
O=C(COC(=O)c1cc([N+](=O)[O-])ccc1N1CCOCC1)Nc1c(Cl)cccc1C(F)(F)F	0	-41	0	-3	-2	41
Cc1ccc(C(=O)N2CCC3CC2c2cc(-c4ccc5c(c4)OCO5)ccc23)cc1 (centres undefined)	-11	-10	·	-2	·	10
C=Cc1ccc(Cn2nc(-c3ccc(C)cc3)ccc2=O)cc1	-8	-1	-2	-3	·	1
COc1ccc(CC(=O)Nc2c3c(nn2-c2cccc(C)c2C)CS(=O)C3)cc1 (centres undefined)	-7	11	-6	0	-9	-11
O=C(N/N=C/c1c(O)ccc2ccccc12)c1ccc(Br)o1	30*	-124	-1	-2	3	124*
CCOCCCNC(=O)C1CCCN(S(=O)(=O)c2ccc(-n3cnnn3)cc2)C1 (centres undefined)	-3	·	·	1	-5	·
CC1(C(=O)NS(=O)(=O)c2cccc(Cl)c2)CCN1C(=O)c1cccc2ccccc12 (centres undefined)	·	·	-2	·	·	·
CC(=O)Oc1cc2cccc(OC(C)=O)c(=O)c2c(OC(C)=O)c1OC(C)=O	-5	6	·	0	64*	-6
CC(=O)COc1ccc2c(-c3ccccc3)cc(=O)oc2c1C	-21	-72	-1	3	-6	72*
CCOc1ccc(OCCn2nnc3ccccc3c2=O)cc1	-13	152*	1	3	-5	-152
O=C(NCC(F)(F)F)c1ccc(S(=O)(=O)Nc2ccccc2N2CCCC2)cc1	53*	-19	-1	2	-1	19
CC(=O)Nc1ccc(NC(=O)c2cc(=O)c3cc(C)c(C)cc3o2)cc1	4	-72	-1	1	1	72*
CCOC(=O)c1c(C)n(-c2ccc(C)cc2)c2ccc(OCC(O)CNCCCO)cc12 (centres undefined)	9	-3	·	0	1	3
COc1ccc(-c2cc(CCC(=O)N3CCN(c4cc(C)ccc4C)CC3)on2)cc1	-7	-2	·	0	·	2
CC(OC(=O)c1n[nH]c2ccccc12)C(=O)Nc1ccccc1[N+](=O)[O-] (centres undefined)	-8	-5	0	0	·	5

High-throughput results deposited in PubChem BioAssay by Broad Institute.
